Measurements taken from ChEMBL document CHEMBL4138195, “Discovery of novel propargylamine-modified 4-aminoalkyl imidazole substituted pyrimidinylthiourea derivatives as multifunctional agents for the treatment of Alzheimer's disease” (Eur J Med Chem, 2018).
Calls of active or inactive are those of the source. The rule behind the calls is not given here.

Key:
[1] = Antioxidant activity assessed as trolox equivalent of AAPH radical scavenging activity preincubated for 10 mins followed by AAPH addition measured every 2 mins for 180 mins by ORAC-FL assay; assay type: functional
Summary of the method: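 Compound at 20 µM (diluted from 10 mM DMSO stock in 75 mM phosphate, pH 7.4) with fluorescein (0.117 µM diluted) for 10 min at 37 °C, then AAPH (40 mM solution) added. Fluorescence (ex 485/em 535) read every 2 min for 180 min. […] Triplicate wells, ≥3 runs.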

[2] = biological target: T1, Amine oxidase [flavin-containing] B (Homo sapiens, UniProt P27338); assay: Inhibition of recombinant human MAOB at 50 uM using benzylamine as substrate preincubated for 15 mins followed by substrate addition measured after 15 mins by Amplex red reagent based fluorescence assay; details: 0.25 h
T1 sequence (P27338 whole entry): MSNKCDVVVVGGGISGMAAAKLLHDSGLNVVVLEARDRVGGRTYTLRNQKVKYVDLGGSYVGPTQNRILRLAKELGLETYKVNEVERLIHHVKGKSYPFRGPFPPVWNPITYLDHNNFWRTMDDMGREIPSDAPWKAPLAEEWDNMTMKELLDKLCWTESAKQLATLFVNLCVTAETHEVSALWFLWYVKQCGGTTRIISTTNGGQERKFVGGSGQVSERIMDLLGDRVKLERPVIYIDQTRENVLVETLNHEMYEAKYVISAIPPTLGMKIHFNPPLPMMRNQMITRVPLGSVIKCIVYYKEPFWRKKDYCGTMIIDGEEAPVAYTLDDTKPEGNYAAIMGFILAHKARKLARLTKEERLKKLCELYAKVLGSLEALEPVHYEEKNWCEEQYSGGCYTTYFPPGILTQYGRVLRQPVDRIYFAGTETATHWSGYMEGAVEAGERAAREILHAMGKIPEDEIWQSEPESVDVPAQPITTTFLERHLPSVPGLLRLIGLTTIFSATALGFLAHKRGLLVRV

[3] = biological target: T2, Amine oxidase [flavin-containing] A (Homo sapiens, UniProt P21397); assay: Inhibition of recombinant human MAOA using p-tyramine as substrate preincubated for 15 mins followed by substrate addition measured after 15 mins by Amplex red reagent based fluorescence assay
T2 sequence (P21397 whole entry): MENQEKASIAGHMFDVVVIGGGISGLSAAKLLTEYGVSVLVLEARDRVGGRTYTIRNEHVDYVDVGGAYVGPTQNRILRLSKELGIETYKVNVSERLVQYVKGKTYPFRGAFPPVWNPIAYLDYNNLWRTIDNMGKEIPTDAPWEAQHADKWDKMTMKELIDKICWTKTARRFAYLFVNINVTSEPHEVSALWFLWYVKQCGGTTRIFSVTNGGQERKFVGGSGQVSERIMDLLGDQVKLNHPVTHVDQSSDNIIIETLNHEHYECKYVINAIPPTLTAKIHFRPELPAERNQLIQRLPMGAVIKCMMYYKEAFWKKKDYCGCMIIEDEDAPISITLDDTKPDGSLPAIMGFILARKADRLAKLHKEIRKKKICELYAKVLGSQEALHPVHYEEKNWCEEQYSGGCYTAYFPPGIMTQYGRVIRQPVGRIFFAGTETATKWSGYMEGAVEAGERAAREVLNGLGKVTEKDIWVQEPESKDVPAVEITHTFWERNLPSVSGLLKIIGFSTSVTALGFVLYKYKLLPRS

[4] = biological target: T2, Amine oxidase [flavin-containing] A; assay: Inhibition of recombinant human MAOA at 50 uM using p-tyramine as substrate preincubated for 15 mins followed by substrate addition measured after 15 mins by Amplex red reagent based fluorescence assay; details: 0.25 h
Summary of the method: (§1)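 Recombinant human MAO-A (12.5 µg/mL) or MAO-B (75 µg/mL) preincubated 15 min at 37 °C with compound (diluted from 10 mM DMSO stock in 50 mM KH2PO4, pH 7.4). Amplex Red working solution added: 2 mM p-tyramine (MAO-A) or benzylamine (MAO-B), 2 U/mL HRP. After 15 min at 37 °C, fluorescence read (ex 545/em 590), background from enzyme-free wells subtracted.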

Rattus norvegicus = species: Rattus norvegicus; assay: Selectivity index, ratio of IC50 for BuChE in rat serum to IC50 for AChE in rat cortex homogenate; assay type: tissue-based
[5] = biological target: Butyrylcholinesterase (Rattus norvegicus) (UniProt Q9JKC1); assay: Inhibition of BuChE in rat serum at 40 uM using butyrylthiocholine iodide as substrate after 20 mins by Ellman's method
Sequence of Butyrylcholinesterase (Rattus norvegicus) (Q9JKC1 as listed by the source): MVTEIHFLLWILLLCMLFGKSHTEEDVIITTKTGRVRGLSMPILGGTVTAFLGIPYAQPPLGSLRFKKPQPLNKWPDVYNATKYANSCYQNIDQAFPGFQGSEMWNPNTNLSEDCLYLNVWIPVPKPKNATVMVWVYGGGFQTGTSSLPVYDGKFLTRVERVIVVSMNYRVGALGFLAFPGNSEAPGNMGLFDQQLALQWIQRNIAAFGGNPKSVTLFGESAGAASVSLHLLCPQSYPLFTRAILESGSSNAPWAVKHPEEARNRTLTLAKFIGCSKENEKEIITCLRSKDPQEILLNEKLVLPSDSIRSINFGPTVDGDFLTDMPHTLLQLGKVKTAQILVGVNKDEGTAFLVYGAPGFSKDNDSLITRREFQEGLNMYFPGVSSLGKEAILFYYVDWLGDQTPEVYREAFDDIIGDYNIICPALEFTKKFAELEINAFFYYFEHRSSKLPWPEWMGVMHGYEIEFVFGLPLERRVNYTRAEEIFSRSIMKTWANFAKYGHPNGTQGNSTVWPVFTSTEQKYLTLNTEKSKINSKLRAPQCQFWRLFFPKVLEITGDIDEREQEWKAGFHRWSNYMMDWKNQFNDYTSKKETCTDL

[6] = biological target: T1, Amine oxidase [flavin-containing] B
Butyrylcholinesterase = Butyrylcholinesterase (Rattus norvegicus, UniProt Q9JKC1); assay: Inhibition of BuChE in rat serum using butyrylthiocholine iodide as substrate after 20 mins by Ellman's method
Sequence of Butyrylcholinesterase (Q9JKC1 whole entry): as the sequence (Q9JKC1 as listed by the source) above

Acetylcholinesterase = biological target: T3, Acetylcholinesterase (Rattus norvegicus, UniProt P37136); assay: Inhibition of AChE in rat cortex homogenate using acetylthiocholine iodide as substrate after 20 mins by Ellman's method
T3 sequence (P37136 whole entry): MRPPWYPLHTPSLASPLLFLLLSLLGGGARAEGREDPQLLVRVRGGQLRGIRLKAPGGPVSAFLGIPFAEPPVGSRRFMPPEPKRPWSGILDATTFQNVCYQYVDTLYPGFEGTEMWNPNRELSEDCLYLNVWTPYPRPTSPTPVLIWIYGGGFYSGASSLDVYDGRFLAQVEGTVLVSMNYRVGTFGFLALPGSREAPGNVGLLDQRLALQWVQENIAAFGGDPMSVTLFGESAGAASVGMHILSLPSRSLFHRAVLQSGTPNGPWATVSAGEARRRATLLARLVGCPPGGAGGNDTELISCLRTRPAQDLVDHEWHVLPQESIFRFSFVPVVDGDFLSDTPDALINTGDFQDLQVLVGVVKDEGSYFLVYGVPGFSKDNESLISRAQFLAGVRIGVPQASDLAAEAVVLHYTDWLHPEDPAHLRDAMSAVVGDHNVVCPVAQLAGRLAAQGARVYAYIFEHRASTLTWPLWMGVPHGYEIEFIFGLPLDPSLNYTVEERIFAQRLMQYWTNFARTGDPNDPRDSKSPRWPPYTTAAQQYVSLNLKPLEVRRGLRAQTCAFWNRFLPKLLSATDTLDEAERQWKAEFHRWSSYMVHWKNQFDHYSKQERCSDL

in vitro [7] = details: PAMPA
Cortical neurone = assay: Cytotoxicity against E17 Sprague-Dawley rat primary cortical neurons at 10 to 30 uM after 24 hrs by MTT assay; assay type: cell-based
Homo sapiens = species: Homo sapiens; assay: Selectivity index, ratio of IC50 for recombinant human MAOA to IC50 for recombinant human MAOB; summary of the method: as §1
[8] = Inhibition of Cu2+-induced amyloid beta (1 to 42 residues) (unknown origin) aggregation assessed as reduction in amyloid beta fibril load at 50 uM after 24 hrs by phosphotungstic acid staining-based transmission electron microscopic method
Summary of the method: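 Aβ1-42 (25 µM) ± CuCl2 (25 µM) ± compound (50 µM) in HEPES/NaCl pH 6.6, incubated 24 h at 37 °C. Aliquots placed on carbon-coated copper grids for 30 min, stained 20 s with 2% phosphotungstic acid, imaged by TEM. Clioquinol as comparator.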

[9] = Inhibition of Cu2+-mediated amyloid beta (1 to 42) peptide-induced cytotoxicity in E17 Sprague-Dawley rat primary cortical neurons assessed as neuroprotective activity by measuring increase in cell viability at 1 uM after 24 hrs by MTT assay
Summary of the method: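 Rat E17 primary cortical neurons after 9 days in culture. Aβ1-42 samples, prepared as for the dot blot (± Cu2+, ± compound), added to the cultures at 1 µM for 24 h. Viability by MTT, normalized to the vehicle group. EGCG and clioquinol as positive controls.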

in vitro [10] = details: PAMPA, pH 7.4

| Compound | Activity (umolequiv/umol) [1] | inhibition at 50 µM [2] [%] | IC50 [3] [µM] | inhibition at 50 µM [4] [%] | Ratio IC50 (Rattus norvegicus) | inhibition [5] [%] | IC50 [6] [µM] | IC50 (Butyrylcholinesterase) [µM] | IC50 (Acetylcholinesterase) [µM] | Papp at 12 h, 100 ug/ml (in vitro [7]) [×10⁻⁶ cm/s] | Activity (Cortical neurone) | Ratio IC50 (Homo sapiens) | inhibition [8] | Activity [9] | Papp at 18 h, 25 ug/ml (in vitro [10]) [×10⁻⁶ cm/s] |
| --- | --- | --- | --- | --- | --- | --- | --- | --- | --- | --- | --- | --- | --- | --- | --- |
| C#CCN(CC#N)Cc1cn(-c2cc(NC(=S)NCC)ncn2)cn1 | 0.494 | 15.3 | > 50 | 2.01 | > 57 | 5.48 | > 50 | > 40 | 0.707 |  |  |  |  |  |  |
| C#CCNCCc1cn(-c2cc(NC(=S)NCC)ncn2)cn1 | 1.27 | 19.2 | > 50 | 54.2 | > 175 | 8.73 | > 50 | > 40 | 0.228 | 3.24 |  |  |  |  |  |
| C#CCNCCCc1cn(-c2cc(NC(=S)NCC)ncn2)cn1 | 0.186 | 36.6 | > 50 | 31.4 | > 105 | 12.7 | > 50 | > 40 | 0.381 | 3.26 |  |  |  |  |  |
| C#CCN(Cc1cn(-c2cc(NC(=S)NCC)ncn2)cn1)C(C)=O | 1.17 | 1.17 | > 50 | 4.83 | > 78 | 5.15 | > 50 | > 40 | 0.515 |  |  |  |  |  |  |
| C#CCN(CC#C)Cc1cn(-c2cc(NC(=S)NCC)ncn2)cn1 | 0.585 | 42.1 | > 50 | 15.5 | > 56 | 4.97 | > 50 | > 40 | 0.718 |  |  |  |  |  |  |
| C#CCN(CC)Cc1cn(-c2cc(NC(=S)NCC)ncn2)cn1 | 1.38 | 35.1 | > 50 | 6.71 | > 83 | 10.5 | > 50 | > 40 | 0.482 |  |  |  |  |  |  |
| C#CCN1CCN(Cc2cn(-c3cc(NC(=S)NCC)ncn3)cn2)CC1 | 1.03 | 13.3 | > 50 | 9.22 | > 83 | 7.3 | > 50 | > 40 | 0.482 |  |  |  |  |  |  |
| C#CCN(Cc1ccccc1)Cc1cn(-c2cc(NC(=S)NCC)ncn2)cn1 |  | 18.4 | > 50 | 17.8 | > 68 | 9.28 | > 50 | > 40 | 0.585 |  |  |  |  |  |  |
| C#CCN(C)CCCc1cn(-c2cc(NC(=S)NCC)ncn2)cn1 | 0.447 |  | > 50 | 63.8 |  | 6.7 | 3.23 | > 40 | 0.459 |  |  |  |  |  |  |
| COc1cc2c(cc1OC)C(=O)C(CC1CCN(Cc3ccccc3)CC1)C2 (stereo not drawn) [DONEPEZIL] |  |  |  |  |  |  |  |  |  |  | Non-Toxic |  |  |  |  |
| C#CCN(CCCC)Cc1cn(-c2cc(NC(=S)NCC)ncn2)cn1 | 0.238 | 20.1 | > 50 | 2.43 | > 59 | 13.4 | > 50 | > 40 | 0.675 |  |  |  |  |  |  |
| C#CCNCc1cn(-c2cc(NC(=S)NCC)ncn2)cn1 | 1.18 |  | 4.33 |  | > 113 | 15.2 | 5.24 | > 40 | 0.354 | 2.78 |  | 0.826 |  |  |  |
| C#CCN(CC#N)CCc1cn(-c2cc(NC(=S)NCC)ncn2)cn1 | 0.556 | 24.9 | > 50 | 13.9 | > 67 | 3.02 | > 50 | > 40 | 0.597 |  |  |  |  |  |  |
| C#CCN(CC)CCc1cn(-c2cc(NC(=S)NCC)ncn2)cn1 |  | 49.4 | > 50 | 13 | > 30 | 2.44 | > 50 | > 40 | 1.34 |  |  |  |  |  |  |
| C#CCN(C)CCc1cn(-c2cc(NC(=S)NCC)ncn2)cn1 | 1.24 |  | 9 |  | > 102 | 8.91 | 12.4 | > 40 | 0.392 | 3.33 |  | 0.724 |  |  |  |
| Oc1c(I)cc(Cl)c2cccnc12 |  |  |  |  |  |  |  |  |  |  |  |  | Active | Active |  |
| C#CCN(CCC)Cc1cn(-c2cc(NC(=S)NCC)ncn2)cn1 | 0.448 | 24.3 | > 50 | 1.76 | > 83 | 7.75 | > 50 | > 40 | 0.485 |  |  |  |  |  |  |
| COc1ccc(CCN2CCC(Nc3nc4ccccc4n3Cc3ccc(F)cc3)CC2)cc1 [ASTEMIZOLE] |  |  |  |  |  |  |  |  |  | 8.48 |  |  |  |  | 11 |
